Consider ten molecules from ChEMBL document CHEMBL1123181 (J Med Chem, 1986).

pIC50: −log10 of the molar value.

Experiment [1] addresses T1, Angiotensin-converting enzyme (Oryctolagus cuniculus, UniProt P12822).
T1 sequence (P12822 whole entry): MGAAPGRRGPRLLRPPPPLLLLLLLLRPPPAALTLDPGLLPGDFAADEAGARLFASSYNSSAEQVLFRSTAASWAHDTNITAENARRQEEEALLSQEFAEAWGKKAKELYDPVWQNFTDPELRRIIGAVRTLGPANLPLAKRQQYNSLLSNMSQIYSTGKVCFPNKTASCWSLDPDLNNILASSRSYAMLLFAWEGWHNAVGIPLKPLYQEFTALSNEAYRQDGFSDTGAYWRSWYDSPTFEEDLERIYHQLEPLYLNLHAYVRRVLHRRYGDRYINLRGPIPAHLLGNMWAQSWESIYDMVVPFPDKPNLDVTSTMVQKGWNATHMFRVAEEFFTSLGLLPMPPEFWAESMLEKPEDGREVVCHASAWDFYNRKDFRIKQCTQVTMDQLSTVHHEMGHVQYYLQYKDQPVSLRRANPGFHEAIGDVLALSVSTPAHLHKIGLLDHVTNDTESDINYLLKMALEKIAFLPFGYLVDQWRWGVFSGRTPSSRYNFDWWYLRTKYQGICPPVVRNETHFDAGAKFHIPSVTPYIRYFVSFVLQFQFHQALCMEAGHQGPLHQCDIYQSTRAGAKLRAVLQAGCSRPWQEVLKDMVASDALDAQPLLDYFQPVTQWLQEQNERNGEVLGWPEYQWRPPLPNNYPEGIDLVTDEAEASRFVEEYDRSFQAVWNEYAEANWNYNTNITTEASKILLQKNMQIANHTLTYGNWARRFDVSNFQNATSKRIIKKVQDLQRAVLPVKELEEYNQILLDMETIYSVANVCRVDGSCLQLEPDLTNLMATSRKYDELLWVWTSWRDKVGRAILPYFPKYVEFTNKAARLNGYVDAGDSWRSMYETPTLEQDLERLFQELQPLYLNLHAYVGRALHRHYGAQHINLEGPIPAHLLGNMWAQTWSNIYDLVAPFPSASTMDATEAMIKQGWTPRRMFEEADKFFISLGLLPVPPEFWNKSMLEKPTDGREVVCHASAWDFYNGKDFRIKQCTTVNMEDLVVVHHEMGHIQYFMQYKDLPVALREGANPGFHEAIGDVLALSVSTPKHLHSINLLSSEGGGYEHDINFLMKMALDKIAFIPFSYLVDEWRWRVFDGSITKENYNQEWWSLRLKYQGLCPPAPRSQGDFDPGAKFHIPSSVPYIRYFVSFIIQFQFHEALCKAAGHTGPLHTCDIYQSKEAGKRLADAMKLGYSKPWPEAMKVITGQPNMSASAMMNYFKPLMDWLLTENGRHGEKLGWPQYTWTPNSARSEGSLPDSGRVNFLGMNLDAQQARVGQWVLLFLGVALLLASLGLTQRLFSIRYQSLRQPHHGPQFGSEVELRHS
As to the kind of experiment: In vitro inhibition of Angiotensin I converting enzyme activity in rabbit lung. In kind it is tissue-based. The note with it: read-out: I50.

The target of experiment [2] is Angiotensin-converting enzyme (Rattus norvegicus) (UniProt P47820). As to the kind of experiment: The time to 50% recovery of the angiotensin I response was measured after po administration at 0.6 mg/kg; 40-50.
Angiotensin-converting enzyme (Rattus norvegicus), sequence (P47820 whole entry, looked up): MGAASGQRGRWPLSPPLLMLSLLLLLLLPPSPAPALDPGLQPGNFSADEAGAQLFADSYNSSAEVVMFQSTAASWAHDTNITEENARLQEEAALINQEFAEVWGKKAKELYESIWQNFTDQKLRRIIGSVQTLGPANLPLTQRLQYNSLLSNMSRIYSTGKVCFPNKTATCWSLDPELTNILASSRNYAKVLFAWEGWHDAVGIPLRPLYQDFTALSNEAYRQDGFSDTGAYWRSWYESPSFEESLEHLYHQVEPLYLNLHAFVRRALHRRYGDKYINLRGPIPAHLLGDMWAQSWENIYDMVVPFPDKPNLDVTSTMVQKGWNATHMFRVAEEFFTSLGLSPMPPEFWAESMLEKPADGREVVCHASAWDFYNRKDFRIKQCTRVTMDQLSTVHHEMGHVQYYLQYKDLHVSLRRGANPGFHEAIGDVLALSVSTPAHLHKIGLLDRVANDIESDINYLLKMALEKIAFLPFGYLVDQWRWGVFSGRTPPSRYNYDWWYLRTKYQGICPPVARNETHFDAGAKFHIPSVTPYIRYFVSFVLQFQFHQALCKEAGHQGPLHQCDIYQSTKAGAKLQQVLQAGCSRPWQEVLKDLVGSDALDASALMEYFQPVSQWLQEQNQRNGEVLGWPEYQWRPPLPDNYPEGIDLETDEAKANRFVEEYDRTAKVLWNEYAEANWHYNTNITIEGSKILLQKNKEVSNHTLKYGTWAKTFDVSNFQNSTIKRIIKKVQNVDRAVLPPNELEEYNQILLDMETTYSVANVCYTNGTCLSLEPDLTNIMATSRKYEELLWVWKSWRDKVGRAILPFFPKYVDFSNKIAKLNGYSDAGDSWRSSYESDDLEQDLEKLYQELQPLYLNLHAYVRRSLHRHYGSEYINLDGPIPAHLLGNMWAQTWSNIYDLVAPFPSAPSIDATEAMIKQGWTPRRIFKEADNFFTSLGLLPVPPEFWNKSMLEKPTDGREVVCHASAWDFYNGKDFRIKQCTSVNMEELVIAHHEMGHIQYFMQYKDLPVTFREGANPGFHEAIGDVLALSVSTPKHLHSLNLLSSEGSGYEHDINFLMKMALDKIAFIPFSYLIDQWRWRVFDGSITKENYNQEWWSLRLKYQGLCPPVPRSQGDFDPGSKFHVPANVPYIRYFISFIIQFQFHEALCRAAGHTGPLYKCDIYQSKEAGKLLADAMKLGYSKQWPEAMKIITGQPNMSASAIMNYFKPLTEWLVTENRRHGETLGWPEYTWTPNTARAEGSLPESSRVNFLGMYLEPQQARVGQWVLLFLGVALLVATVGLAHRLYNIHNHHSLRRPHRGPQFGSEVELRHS
Experiment [3] has as its system Rattus norvegicus. As to the kind of experiment: Time taken by the compound to change arterial pressure outside the control area at a dose of 100 mg/kg, po; 5.5-15. In kind it is functional, Artery. A digest of the protocol: (§1)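 Spontaneously hypertensive rats kept on a sodium-deficient diet, single oral dose, arterial pressure and heart rate monitored. Duration is the time pressure lies outside a control area, defined as the means (±2 standard deviations) of arterial pressure and heart rate readings from 45 control rats. Range given across animals.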

The target in experiment [4] is Angiotensin-converting enzyme (Rattus norvegicus) (UniProt P47820). Briefly: Percentage inactivation of the angiotensin I induced vasopressor response in normotensive conscious rats after po administration at dose 0.60 mg/kg; 50-55.
The target in experiment [5] is T1, Angiotensin-converting enzyme. As to the kind of experiment: In vitro inhibition of Angiotensin I converting enzyme activity at pH 8.5 in rabbit lung. In kind it is tissue-based. The note with it: read-out: I50.
The test system of experiment [6] is Rattus norvegicus. As to the kind of experiment: Maximum percent change in mean arterial pressure by the compound over control after po administration at 100 mg/kg dosage; -(17-29). In kind it is functional, Artery. The method in brief:
(§2)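 Spontaneously hypertensive rats kept on a sodium-deficient diet received the agent orally. Value = maximum % change in mean arterial pressure over control. Duration = time outside a control area, defined as the means ±2 SD of arterial pressure and heart rate readings from 45 control rats.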

Experiment [7] addresses Angiotensin-converting enzyme (Rattus norvegicus) (UniProt P47820). As to the kind of experiment: The time to 50% recovery of the angiotensin I response was measured after po administration at 0.15 mg/kg; 30-100.
Experiment [8] shares this target. Briefly: Percentage inactivation of the angiotensin I induced vasopressor response in normotensive conscious rats after po administration at dose 0.15 mg/kg; 64-100.
Experiment [9] relates to Rattus norvegicus. Briefly: Time taken by the compound to change arterial pressure outside the control area at a dose of 100 mg/kg, po; 2-12.5. In kind it is functional, Artery. The method in brief:
as §1

The test system of experiment [10] is Rattus norvegicus. Briefly: The time to 50% recovery of the angiotensin I response was measured after po administration at 0.15 mg/kg; 10-50.
Experiment [11] has as its system Rattus norvegicus. Briefly: Maximum percent change in mean arterial pressure by the compound over control after po administration at 100 mg/kg dosage; -(15-27). In kind it is functional, Artery. A digest of the protocol:
as §2

Experiment [12] deals with Angiotensin-converting enzyme (Rattus norvegicus) (UniProt P47820). As to the kind of experiment: Percentage inactivation of the angiotensin I induced vasopressor response in normotensive conscious rats after po administration at dose 0.15 mg/kg; 65-69.
The test system of experiment [13] is Rattus norvegicus. Briefly: Time taken by the compound to change arterial pressure outside the control area at a dose of 100 mg/kg, po. In kind it is functional, Artery. A digest of the protocol:
as §1

The target of experiment [14] is Angiotensin-converting enzyme (Rattus norvegicus) (UniProt P47820). As to the kind of experiment: The time to 50% recovery of the angiotensin I response was measured after po administration at 0.15 mg/kg; 10-40.
Experiment [15] has as its system Rattus norvegicus. As to the kind of experiment: Maximum percent change in mean arterial pressure by the compound over control after po administration at 100 mg/kg dosage. In kind it is functional, Artery. A digest of the protocol: as §2
In experiment [16] the target is Angiotensin-converting enzyme (Rattus norvegicus) (UniProt P47820). As to the kind of experiment: Percentage inactivation of the angiotensin I induced vasopressor response in normotensive conscious rats after po administration at dose 0.15 mg/kg; 55-76.
Experiment [17] has the same target. As to the kind of experiment: Percentage inactivation of the angiotensin I induced vasopressor response in normotensive conscious rats after po administration at dose 1.5 mg/kg; 71-81.
The subject of experiment [18] is Rattus norvegicus. As to the kind of experiment: Maximum percent change in mean arterial pressure by the compound over control after po administration at 50 mg/kg dosage; -(31-34). In kind it is functional, Artery. The method in brief:
as §2

Experiment [19] concerns the target Angiotensin-converting enzyme (Rattus norvegicus) (UniProt P47820). Briefly: The time to 50% recovery of the angiotensin I response was measured after po administration at 1.5 mg/kg; 70-90.
The subject of experiment [20] is Rattus norvegicus. As to the kind of experiment: Time taken by the compound to change arterial pressure outside the control area at a dose of 50 mg/kg, po; 3-19.5. In kind it is functional, Artery. A digest of the protocol: as §1
Experiment [21] deals with T1, Angiotensin-converting enzyme. As to the kind of experiment: Compound was tested in vitro for inhibition of activity of rabbit lung Angiotensin I converting enzyme at pH 8.5; 0.14-10. The conditions noted are these: read-out: I50.
Experiment [22] deals with Angiotensin-converting enzyme (Rattus norvegicus) (UniProt P47820). Briefly: Percentage inactivation of the angiotensin I induced vasopressor response in normotensive conscious rats after po administration at dose 0.80 mg/kg; 50-55.
The target is the same in experiment [23]. As to the kind of experiment: The time to 50% recovery of the angiotensin I response was measured after po administration at 0.8 mg/kg; 35-50.
The subject of experiment [24] is Rattus norvegicus. As to the kind of experiment: Maximum percent change in mean arterial pressure by the compound over control after po administration at 100 mg/kg dosage; -(-32-40). In kind it is functional, Artery. The method in brief: as §2
For experiment [25], the target named is Angiotensin-converting enzyme (Rattus norvegicus) (UniProt P47820). Briefly: Percentage inactivation of the angiotensin I induced vasopressor response in normotensive conscious rats after po administration at dose 0.3 mg/kg; 45-50.
The target is the same in experiment [26]. As to the kind of experiment: The time to 50% recovery of the angiotensin I response was measured after po administration at 0.3 mg/kg; 10-30.
Experiment [27] deals with Rattus norvegicus. As to the kind of experiment: Time taken by the compound to change arterial pressure outside the control area at a dose of 100 mg/kg, po; 15->24. In kind it is functional, Artery. A digest of the protocol:
as §1

The subject of experiment [28] is Rattus norvegicus. As to the kind of experiment: Maximum percent change in mean arterial pressure by the compound over control after po administration at 100 mg/kg dosage; -(-27-45). In kind it is functional, Artery. The method in brief:
as §2

The target in experiment [29] is Angiotensin-converting enzyme (Rattus norvegicus) (UniProt P47820). Briefly: Percentage inactivation of the angiotensin I induced vasopressor response in normotensive conscious rats after po administration at dose 0.3 mg/kg; 15-17. The conditions noted are these: at 0.3 mg/kg.
Experiment [30] shares this target. Briefly: The time to 50% recovery of the angiotensin I response was measured after po administration at 0.3 mg/kg.
For experiment [31], the system named is Rattus norvegicus. As to the kind of experiment: Maximum percent change in mean arterial pressure by the compound over control after ip administration at 100 mg/kg dosage; 9-14. The conditions noted are these: route intraperitoneal.
For experiment [32], the target named is Angiotensin-converting enzyme (Rattus norvegicus) (UniProt P47820). Briefly: Percentage inactivation of the angiotensin I induced vasopressor response in normotensive conscious rats after po administration at dose 0.15 mg/kg.
For experiment [33] the target is unchanged. Briefly: The time to 50% recovery of the angiotensin I response was measured after po administration at 0.15 mg/kg; 10-20.

As usually defined, the inhibition is the share of the control response that was lost under treatment. Read a low inhibition as a weak effect. In the case of `O=C1CN(C2CCCC2)C(=O)c2cccc(Cl)c2S1`, the pIC50 in [1] was 6.68; in [5] it was 6.55. Besides, the results for the Duration in experiment [2] and in [3] were 40 min and 5.5 h, respectively. The inhibition in [4] is 50%. Also, in experiment [6], the MAP is -17%.
As for `C[C@@H]1CSC(=O)[C@@H]2CCCN2C1=O`, the pIC50 is 7.59 in experiment [1] and 7.77 in [5]. This molecule also came in with a Duration in experiment [7] of 30 min. The inhibition in [8] is 64%.
Regarding `CC1CSC(=O)CN(C2CCCC2)C1=O` (stereo not drawn), the Duration in experiment [9] stood at 2 h; in experiment [10] it was 10 min. Also, the values for the pIC50 in experiment [1] and in experiment [5] were 7.89 and 7.74, respectively. Besides, the MAP in experiment [11] was -15%. For the same molecule, the inhibition in [12] stood at 65%.
Regarding `Cc1ccc(N2CC(=O)SCC(C)C2=O)cc1` (stereo not drawn), the Duration is > 1440 min in experiment [13] and 10 min in [14]. Besides, the results for the pIC50 in [1] and in [5] were 7.68 and 8.30, respectively. In addition, the MAP in experiment [15] was -37%. The molecule further gave an inhibition in experiment [16] of 55%.
For `Cc1ccc(N2CC(=O)SC(C)C2=O)cc1` (stereo not drawn), the pIC50 is 7.07 in experiment [1] and 7.59 in experiment [5]. In addition, the inhibition in [17] turned out to be 71%. Moreover, in experiment [18], the MAP is -31%. For the same molecule, the Duration was 70 min in experiment [19] and 3 h in experiment [20].
Take `CC1SC(=O)C2CSCN2C1=O` (stereo not drawn): the pIC50 is 6.42 in [1] and 6.85 in experiment [21].
Regarding `COc1cccc2c1SC(=O)CN(C1CCCC1)C2=O`, the Duration in experiment [13] was >1440 min; in [23], 35 min. For the same molecule, in experiment [22], the inhibition amounted to 50%. Moreover, the pIC50 is 6.40 in [1] and 6.42 in experiment [5]. For the same molecule, in [24], the MAP is listed as -32%.
On to `C[C@@H]1CSC(=O)[C@@H]2Cc3ccccc3CN2C1=O`, for which the pIC50 in experiment [1] is 7.92. Also, the inhibition in experiment [25] stood at 45%. Besides, the results for the Duration in [26] and in [27] were 10 min and 900 min, respectively. In addition, in experiment [28], the MAP is -27%.
As to `C[C@H]1CSC(=O)[C@@H]2Cc3ccccc3CN2C1=O` (mixture of isomers), the inhibition in [29] was 15%. The Duration in [30] amounted to 10 min.
Turning to `O=C1CN(C2CCCC2)C(=O)c2ccccc2S1`, in experiment [31], the MAP was found to be 9%. In addition, the pIC50 was 5.35 in experiment [1] and 5.32 in experiment [5]. In [32], this molecule came in with an inhibition of 5%. The same molecule displayed a Duration in [33] of 10 min.
